Data taken from PMC4156448 (Memórias do Instituto Oswaldo Cruz, 2014).

Assays:
[1] = system: normal monkey kidney cells (BGM); test: Cytotoxicity MTT assay, BGM cells; format: cell-based; settings: for BGM MLD50: BGM cells, 24 h, MTT, unit only from tested concentrations
[2] = system: human hepatocellular liver carcinoma cell line (HepG2); test: Cytotoxicity MTT assay, HepG2 cells; format: cell-based; settings: 24 h, unit only from tested concentrations
[3] = system: Plasmodium falciparum W2 clone (chloroquine-resistant); test: In vitro activity against P. falciparum blood-stage parasites, anti-HRPII test; format: cell-based; settings: classified by IC50
[4] = system: Plasmodium berghei (NK65); test: Antimalarial suppressive test against Plasmodium berghei in mice; format: in vivo; settings: P. berghei; for Inhibition of parasitaemia at days after parasite inoculation (%) Fifth: day 5; for Inhibition of parasitaemia at days after parasite inoculation (%) Ninth: day 9
How it was run: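 Oral 4-day-type suppressive test, run once. P. berghei NK65 (chloroquine-sensitive) blood stages kept at -70 °C and passaged weekly in outbred Swiss mice. Adult female mice (20 ± 2 g) received 1 × 10^5 infected erythrocytes and were randomised into groups of three 24 h later. […] Parasitaemia was read on Giemsa-stained tail-blood smears on days 5 and 9, as inhibition versus untreated mice (100%).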

[5] = oral 100 mg/kg for three consecutive days
[6] = chloroquine 20 mg/kg, listed as chloroquine

Row | Structure (SMILES) | BGM MLD50 [1] | HepG2 MLD50 [2] | in vitro activity class against P. falciparum [3] | also measured
1 | CC1=C(O)C(=O)c2ccccc2C1=O [Compound 13, 2-hydroxy-3-methyl-1,4-naphthoquinone] | ≥ 5,314.1 µM | 5,308.2 ± 8.3 µM |  | 
2 | CC(C)/C=C/C1=C(O)C(=O)c2ccccc2C1=O [Compound 12, Iso-lapachol] | 1,388.9 ± 592.5 µM | ≥ 4,127.6 µM | partially active (those with IC50 values between 5-30 µM were considered partially active) | difference in cytotoxicity between HepG2 and BGM cells ([1]; HepG2 versus BGM): near two-fold increase
3 | CC(C)=CCC1=C(O)C(=O)c2ccccc2C1=O [Compound 10, Lapachol] | 1,785.1 ± 888.3 µM | 1,491.7 ± 321.4 µM |  | 
4 | CC(C)=CC1=C(O)C(=O)c2ccccc2C1=O [Compound 11, Nor-lapachol] | 1,608.8 ± 221.8 µM | 1,698.6 ± 94.8 µM | partially active (those with IC50 values between 5-30 µM were considered partially active) | in vivo activity class ([4]; oral 100 mg/kg): inactive; Inhibition of parasitaemia at days after parasite inoculation (%) Fifth [4, 5]: 21%; Inhibition of parasitaemia at days after parasite inoculation (%) Ninth [4, 5]: 21%
5 | CCN(CC)CCCC(C)Nc1ccnc2cc(Cl)ccc12 (stereo not shown) [Chloroquine] |  |  |  | Activity ([4]; chloroquine 20 mg/kg): Cure; Inhibition of parasitaemia at days after parasite inoculation (%) Fifth ([4]; chloroquine 20 mg/kg): 100%; Inhibition of parasitaemia at days after parasite inoculation (%) Ninth ([4]; chloroquine 20 mg/kg): 100%; Activity [4, 6]: clearing parasitaemia; survival of mice [4, 6]: maintaining survival of the mice
